This data set in a line: Toxicity liver stage against HepG2, at 10uM. In kind it is cell-based. The arrangement: test concentration 10 uM, cell line HepG2-A16-CD81EGFP. As to conditions: human, HepG2-A16-CD81EGFP cells; read-out: INHIBITION
Summed up:
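Uninfected HepG2-A16-CD81EGFP cells, 3 × 10^3 per well, 1536-well, plated on prespotted compound at 10 μM final, parasite-free screening media added to match infected plates; puromycin 10 μM positive, DMSO 0.5% negative; run in parallel with 48 h PbLuc assay at 37 °C, 5% CO2; viability by CellTiter-Glo luminescence, normalized to controls.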
For `O=C(NCCCn1cccn1)C1CCC(=O)N(Cc2ccccc2F)C1` (stereo not drawn), the cytotoxicity at 10 µM was -3.75%.

Regarding `CC(O)CNCc1ccccc1C(F)(F)F` (stereo not drawn), the cytotoxicity at 10 µM is -3.3%.

`CC(C)CCNC(=O)Cc1cnc(-n2cccc2)s1`: the cytotoxicity at 10 µM is -2.49%.

For the molecule `CC(C)(C)C1SCC(=O)Nc2c1c(O)nn2C1CCCCC1` (stereo not drawn), the cytotoxicity at 10 µM is -16.7%.

Turning to `Cc1ccc(NC(=O)Nc2cnc(N3CCN(C)CC3)nc2)cc1`, the cytotoxicity at 10 µM was -15.4%.

For the molecule `COC1CC2(CCN(Cc3ccc4c(c3)OCO4)CC2)C1`, the cytotoxicity at 10 µM came to 3.07%.

In the case of `O=C1CC(c2ccccc2)C2(CCN(Cc3ccccn3)CC2)N1` (stereo not drawn), the cytotoxicity at 10 µM stood at 3.91%.

In the case of `CCC1CCCCN1C(=O)Cn1nc(-c2cc(C)oc2C)cc(N)c1=O` (stereo not drawn), the cytotoxicity at 10 µM is 2.44%.

On to `CC(=O)N1CCC(c2n[nH]cc2-c2ccnc(N)c2)C1` (stereo not drawn), for which the cytotoxicity at 10 µM was 0.355%.

`CCn1cc(S(=O)(=O)NCC2(N3CCOCC3)CCCCC2)c(C)n1`: the cytotoxicity at 10 µM is -27.5%.

`CN(C)c1ncccc1CN1CCOC(C(=O)Nc2ccccc2)C1` (stereo not drawn): the cytotoxicity at 10 µM was -29.7%.

With `Cc1ccc(CN2CC[C@H](O)[C@@H](n3ccc(=O)[nH]c3=O)CC2)cc1`, the cytotoxicity at 10 µM is -22.8%.

With `CC(C)N1CCCC(CCCc2ccccn2)(C(=O)O)C1` (stereo not drawn), the cytotoxicity at 10 µM is 2.6%.

As for `CC(C)NC(=O)N1CCN(c2ccc(Cl)nn2)C(=O)C1`, the cytotoxicity at 10 µM came out at 5.01%.

For the molecule `O=C(c1cccnc1)N1CCC2(CNS(=O)(=O)c3cnccc3O2)C1` (stereo not drawn), the cytotoxicity at 10 µM turned out to be 15.7%.

As for `O=C(C[S+]([O-])Cc1csc(C2CCCC2)n1)Nc1ccccc1` (stereo not drawn), the cytotoxicity at 10 µM was -42.3%.

In the case of `Cc1ccc(C(=O)N2CCCC(N(C)C(=O)OC(C)(C)C)C2)o1` (stereo not drawn), the cytotoxicity at 10 µM was -54%.

With `CS(=O)(=O)c1cc(C(=O)NS(=O)(=O)Cc2ccc(F)cc2)ccc1Cl`, the cytotoxicity at 10 µM is -3.38%.

For `COc1ccc(CCNC(=O)NCc2cccc(C(N)=O)c2)cc1OC`, the cytotoxicity at 10 µM was 11.8%.

`Cc1[nH]nc2ncc(C(=O)N3CCCC3c3noc(C(C)C)n3)cc12` (stereo not drawn): the cytotoxicity at 10 µM amounted to 8.38%.

Consider `O=C(c1ccccc1F)N(CCCO)S(=O)(=O)c1cccs1`, for which the cytotoxicity at 10 µM came to 4.95%.

For `CC(C)(C)c1ncc(CNCC2CN(C3CC3)CCO2)s1` (stereo not drawn), the cytotoxicity at 10 µM is 0.948%.

With `Cc1cc(N(Cc2cccnc2)C2CC2)n2nc(C(F)(F)F)nc2n1`, the cytotoxicity at 10 µM was -1.95%.

On to `CC(C)CC(N)C1=NC(=C2N=CN=N2)NO1` (stereo not drawn), for which the cytotoxicity at 10 µM stood at 10.6%.

On to `COc1ccc(CCC2CCCCN2)cc1OC` (stereo not drawn), for which the cytotoxicity at 10 µM is 12.1%.

`Cc1ccc(C(C)N(C)C(=O)c2ccc(=O)n(C)c2)s1` (stereo not drawn): the cytotoxicity at 10 µM is -4.27%.

Turning to `COc1ccc(C2CCN(Cc3cscn3)CC2)cc1`, the cytotoxicity at 10 µM is -0.243%.

`COc1ccc(-c2nnc(C(C)N3CCOCC3)o2)cc1` (stereo not drawn): the cytotoxicity at 10 µM was -10.4%.

In the case of `CC1CN(Cc2cccc(CNC3CCCC3)c2)CCO1` (stereo not drawn), the cytotoxicity at 10 µM was 3.06%.

Regarding `Cc1noc(C(C)N2CCN(Cc3noc(C4CC4)n3)CC2)n1` (stereo not drawn), the cytotoxicity at 10 µM was 0.973%.

`CCCNC(=O)CN(C)C1CCN(c2ccc(Cl)cc2)CC1`: the cytotoxicity at 10 µM turned out to be 1.41%.

Take `CCCN(CCC)C(=O)CN1CCCC1C(=O)N(C)C` (stereo not drawn): the cytotoxicity at 10 µM stood at 7.42%.

Consider `COC(=O)C(CNC(=O)Nc1nncs1)Cc1ccc(F)cc1` (stereo not drawn), for which the cytotoxicity at 10 µM was 0.571%.

For `O=C(CN(Cc1cccs1)c1ccc(F)cc1)NC1CCOCC1`, the cytotoxicity at 10 µM amounted to 13.5%.

As for `CC(c1ccccn1)N(C)C(=O)CN1CCN(c2ccccn2)CC1` (stereo not drawn), the cytotoxicity at 10 µM was 5.1%.

`N#Cc1ccc(CCC(=O)N2CCC(CN3CCOCC3)CC2)cc1`: the cytotoxicity at 10 µM was -4.97%.

On to `NC(=O)N1CCCC(C(=O)Nc2cccc(Cl)c2)C1` (stereo not drawn), for which the cytotoxicity at 10 µM is 8.16%.

In the case of `CCn1nc2c(cc1=O)CN(c1nc3ccccc3s1)CC2`, the cytotoxicity at 10 µM amounted to 7.5%.

In the case of `CC(C)Cc1noc(CC2CCS(=O)(=O)C2)n1` (stereo not drawn), the cytotoxicity at 10 µM was 3.03%.

As for `COc1cc(OC)cc(N2CCC(NCc3cccs3)C2=O)c1` (stereo not drawn), the cytotoxicity at 10 µM came out at 4.63%.

With `CCSCCC(=O)NCCn1nc2ccccn2c1=O`, the cytotoxicity at 10 µM is -9.53%.

In the case of `CC(C)c1ncc2c(n1)CN(Cc1cccc3c1OCCO3)CC2`, the cytotoxicity at 10 µM is -4.34%.

With `CCC(CC)c1cc(CNC(=O)N2CCC[C@@H]2CO)on1`, the cytotoxicity at 10 µM was -5.16%.

For the molecule `CC(C)(C)C(=O)NCc1nccn1CCc1ccccc1`, the cytotoxicity at 10 µM turned out to be 3.75%.

As to `CC(C)c1nc(C(=O)N2CCOCC2CC(=O)c2ccco2)cs1` (stereo not drawn), the cytotoxicity at 10 µM was -7.58%.

With `CCC(CC)NC(=O)CN1CCN(C(=O)N(C)C)CC1`, the cytotoxicity at 10 µM is -3.7%.

For `Cc1nn(C)c(C)c1NC(=O)CNc1cc(C(F)(F)F)ccc1F`, the cytotoxicity at 10 µM turned out to be 13.4%.

Take `Cc1nn(C)c(C)c1CCC(=O)OCC(=O)N1CCc2sccc2C1`: the cytotoxicity at 10 µM was determined as 0.927%.

In the case of `Cc1nn(C)c(C)c1C(=O)NCc1cccnc1OC1CCCC1`, the cytotoxicity at 10 µM is -0.171%.

As to `c1ccc(OCCN2CCC(n3cncn3)CC2)cc1`, the cytotoxicity at 10 µM is -20.7%.

Consider `Cc1noc(C)c1CC(=O)Nc1ccn(CC(N)=O)n1`, for which the cytotoxicity at 10 µM was 9.86%.

As to `CCc1nc(CC)n(CC(=O)NCc2ccccc2C)n1`, the cytotoxicity at 10 µM is 15.2%.

For `CC(c1cccc(Cl)c1)N(C)CCS(=O)(=O)CCC(N)=O` (stereo not drawn), the cytotoxicity at 10 µM was -45.8%.

Regarding `c1ccc2[nH]c(C3CCN(Cc4nc(C5CC5)no4)CC3)cc2c1`, the cytotoxicity at 10 µM amounted to 9.02%.

As for `CC(C)Sc1ccc(C(C)NC(=O)Cn2cccnc2=O)cc1` (stereo not drawn), the cytotoxicity at 10 µM stood at 16.8%.

With `CCS(=O)(=O)N1Cc2nccn2CC(Cn2cccn2)C1` (stereo not drawn), the cytotoxicity at 10 µM came to 10.7%.

Regarding `CC(=O)N1CCC2(CC1)CN(CC1CC1)c1ccc(F)cc12`, the cytotoxicity at 10 µM is -113%.

With `CC(=O)N1CCO[C@@H]2CN(S(=O)(=O)C3CC3)CC[C@@H]2C1`, the cytotoxicity at 10 µM is -112%.

For the molecule `CCO[C@@H]1CCN(C(=O)c2cscn2)[C@@H]1Cc1cnn(C)c1`, the cytotoxicity at 10 µM worked out at 4.84%.

On to `CC(C)Cn1cncc1CNC1CCSC1` (stereo not drawn), for which the cytotoxicity at 10 µM was -2.34%.

Turning to `COc1ccccc1CC(=O)N(CCN1CCOCC1)Cc1ccco1`, the cytotoxicity at 10 µM was found to be 2.91%.

Regarding `COC1CCN(S(=O)(=O)N2C[C@H](c3ccccc3)[C@@H](N)C2)CC1`, the cytotoxicity at 10 µM stood at 11.8%.

In the case of `Cc1nc(CN2CCC3(CCCO3)CCC2=O)no1` (stereo not drawn), the cytotoxicity at 10 µM is -0.452%.

With `O=c1c2sccc2ncn1Cc1cc(C2CC2)[nH]n1`, the cytotoxicity at 10 µM is 0.463%.

Consider `Cc1cc(C)c(C(=O)NC(c2nnc3n2CCNCC3)C(C)C)c(C)c1` (stereo not drawn), for which the cytotoxicity at 10 µM is -7.01%.

As for `Cc1nn(C)c2nc(N3CCN(Cc4nccn4C)CC3)sc12`, the cytotoxicity at 10 µM is -4.66%.

As to `CC(c1ccccn1)N(C)Cc1ccc(-n2ccnc2)cc1` (stereo not drawn), the cytotoxicity at 10 µM is -0.452%.

Consider `Cc1cc(N2CCCN(c3nc(C)nc(C)c3C)CC2)ccn1`, for which the cytotoxicity at 10 µM is -13.1%.

For the molecule `Cc1cc(C)cc(CN2CCN(Cc3ccc4nonc4c3)CC2=O)c1`, the cytotoxicity at 10 µM was 0.403%.

For the molecule `COc1ccc2c(C)nc(N3C[C@@H](C)O[C@@H](C)C3)nc2c1`, the cytotoxicity at 10 µM came to 6.77%.

As to `Cn1c(Cn2ncc(N3CCCC3)cc2=O)nc2ccccc21`, the cytotoxicity at 10 µM is 5.65%.

On to `CN(CCCc1cnn(C)c1)C(=O)C1CCCN(C2CCCC2)C1` (stereo not drawn), for which the cytotoxicity at 10 µM was -7.17%.

Consider `O=C1N(Cc2ccc(F)c(F)c2)CCCC12CCN(C1CCCC1)C2` (stereo not drawn), for which the cytotoxicity at 10 µM is -2.8%.

`CCn1nc(C(C)C)cc1C(=O)NCc1nc2ccc(OC)cc2[nH]1`: the cytotoxicity at 10 µM was 4.28%.

Take `CCC(CO)N(Cc1ccsc1)Cc1ccccc1C#N` (stereo not drawn): the cytotoxicity at 10 µM is 9.64%.

For the molecule `CCN(CC)CCc1nc2c([nH]1)CC(c1ccc(Cl)cc1)CNC2=O` (stereo not drawn), the cytotoxicity at 10 µM was -58.9%.

For `COCC(=O)N(Cc1cccnc1)CC1CCCN(C2CCCCC2)C1` (stereo not drawn), the cytotoxicity at 10 µM worked out at 1.72%.

As to `O=C(NCc1cccnc1)C1CN(c2cnc3ccccc3n2)CCN1` (stereo not drawn), the cytotoxicity at 10 µM is -48.9%.

On to `CC(=O)N[C@@H]1CN(Cc2oc3ccccc3c2C)C[C@H]1c1ccc(C)o1`, for which the cytotoxicity at 10 µM was -12.3%.

`C/C(=C\c1ccco1)CN(C)C(C)c1ccccn1` (stereo not drawn): the cytotoxicity at 10 µM was -3.49%.

As for `CN1CC(c2ccccc2)CC12CCN(C(=O)c1ccc(Cl)cc1)CC2` (stereo not drawn), the cytotoxicity at 10 µM is -2.72%.

As to `CN(CCNc1ncc2c(n1)CCN2c1ccccc1)S(C)(=O)=O`, the cytotoxicity at 10 µM is 0.557%.

Take `Cc1nc(NC(=O)N2CCCC(N(C)C)C2)nn1C` (stereo not drawn): the cytotoxicity at 10 µM is -9.4%.

With `COc1ccccc1OCc1cc(C(=O)N2CCN(C(C)=O)CC2)n[nH]1`, the cytotoxicity at 10 µM is -2.59%.

With `Cc1ncc(CN2CCCC2c2ccc(C(=O)NCc3ccoc3)s2)s1` (stereo not drawn), the cytotoxicity at 10 µM was -1.06%.

Take `CC(C)N1CCC(NCc2cccnc2N(C)Cc2ccccc2)CC1`: the cytotoxicity at 10 µM turned out to be 21%.

With `Cc1nc(C2CCN(C(=O)c3ccc(=O)n(C)c3)CC2)c2sccn12`, the cytotoxicity at 10 µM is -5.38%.

With `Cn1cc(CCNCc2cc(Br)c3c(c2)OCO3)cn1`, the cytotoxicity at 10 µM was -18%.

On to `COc1cc(CNC2CCc3nc(C)nn3C2)cc2c1OCCO2` (stereo not drawn), for which the cytotoxicity at 10 µM is -9.16%.

As for `Cc1nccn1C1CCCN(C(=O)c2ccc(N(C)C)nc2)C1` (stereo not drawn), the cytotoxicity at 10 µM is -7.62%.

Consider `O=S(=O)(N(Cc1ccccn1)C1CC1)N1CCCC1c1ccco1` (stereo not drawn), for which the cytotoxicity at 10 µM is -3.73%.

`Cc1cnn(CC2CCCCN2Cc2nnc(-c3ccco3)o2)c1` (stereo not drawn): the cytotoxicity at 10 µM is -10.4%.

With `Cc1cc(S(=O)(=O)NC(C)(C)CN)c(F)cc1F`, the cytotoxicity at 10 µM was 4.87%.

Regarding `Cc1cc(F)c(S(=O)(=O)NCC(C)(C)N)cc1F`, the cytotoxicity at 10 µM was determined as 6.65%.

As for `Cc1noc(C)c1CN1CC[C@H]2OCC[C@@]2(C(=O)N2CCCO2)C1`, the cytotoxicity at 10 µM was 1.59%.

`CN(C)C(=O)N1CCO[C@@H]2CC(COCc3cccnc3)C[C@H]21` (stereo partly drawn): the cytotoxicity at 10 µM amounted to 8.61%.

With `O=C(Nc1ccccc1)N1CCn2nnc(COc3cccnc3)c2C1`, the cytotoxicity at 10 µM was -2.03%.

`Cn1cccc1C(=O)N1CCC2(CCN(C(=O)c3cccnc3)C2)CC1`: the cytotoxicity at 10 µM is -102%.
